This is a sample that favours compounds with a hit; in the whole collection about 2.3% have one here.
OXTR potentiate – potentiates the human oxytocin receptor response; CHO-OTR cells, Fluo-8 calcium fluorescence, potentiator mode; 0% = oxytocin EC15, 100% = EC100; hit rate 0.061% among 320,000; activation, % at 3 µM; P30559; AID 2445;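 active means activation above that plate's cutoff, the mean activation of tested compounds plus 3 SD, cut at about 6.6% in these data, passing the limit was not always enough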;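 further: 100% uses oxytocin at 75 nM as the full agonist control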
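Assay system: CHO-OTR cells, human receptor / Also added: oxytocin at about EC15, sub-maximal agonist stimulus / Dosing: single dose, 3.0 µM nominal final compound concentration / Incubation: 6 min pre-incubation, 100 s read / Technique: Fluo-8 calcium dye fluorescence / Read-out: % activation vs EC15 and EC100 oxytocin / Benchmarks: EC15 oxytocin low, 75 nM oxytocin high / Replicates: singlicate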
OXTR ag – agonists of human oxytocin receptor. activation, % at 3 µM. hit rate 0.32% among 320,000. P30559. CHO-OTR cells, Fluo-8 calcium fluorescence; normalized: DMSO 0%, oxytocin 100%. AID 2435;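 active means activation above the mean of all tested compounds plus 3 SD, cutoff set per screening run, cut at about 20% in these data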;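 further: peak over basal fluorescence ratio from a 100 s FLIPR kinetic read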
TAAR1 ag – human TAAR1 agonism; activation, % at 3 µM; CHO RD-HGA16 TAAR1, Fluo-8 calcium fluorescence; vehicle wells 0%, saturating PEA agonist 100%; AID 624467; hit rate 0.99% among 360,000; Q96RJ0;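 active means activation above the mean activation of all test compounds in the run plus 3 SD, cut at about 38% in these data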
Target sequence (Q96RJ0 whole entry, looked up): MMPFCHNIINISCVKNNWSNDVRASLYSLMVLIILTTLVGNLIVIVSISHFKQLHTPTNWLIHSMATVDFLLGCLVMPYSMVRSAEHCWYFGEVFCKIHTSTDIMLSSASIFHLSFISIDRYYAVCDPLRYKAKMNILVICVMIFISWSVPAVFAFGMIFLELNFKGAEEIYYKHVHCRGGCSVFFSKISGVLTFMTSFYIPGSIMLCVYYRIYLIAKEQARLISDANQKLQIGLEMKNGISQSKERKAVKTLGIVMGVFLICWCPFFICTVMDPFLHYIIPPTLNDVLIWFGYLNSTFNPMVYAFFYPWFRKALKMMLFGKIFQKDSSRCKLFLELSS
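Test system: RD-HGA16 (CHO) cells co-expressing Gα16 and hTAAR1 / Benchmarks: DMSO vehicle as 0%, PEA at EC100 as 100% / Repeats: no replicates (n 1) / Measure: % activation from peak over basal fluorescence ratio, DMSO-to-PEA scaled / Timing: 17-24 h plating, Fluo-8 75 min 37 °C, 30 min RT / Technique: kinetic Fluo-8 calcium fluorescence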
V1R ag counter – counter-screen for oxytocin receptor agonists: human V1a receptor agonists; P37288; CHO-V1R cells, Fluo-8 calcium fluorescence, agonist mode; 0% DMSO, 100% 3 nM vasopressin; activation, % at 3 µM; hit rate 0.25% among 320,000; AID 2797;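 active means activation above the mean activation of all tested compounds plus 3 SD, per screening run, cut at about 20% in these data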;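 further: signal is peak over basal fluorescence ratio across a 100 second FLIPR read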
TAAR1 antag – antagonists of human TAAR1; CHO RD-HGA16 TAAR1, Fluo-8 calcium fluorescence, antagonist; inhibition, % at 3 µM; hit rate 1.5% among 360,000; AID 624466;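 active means inhibition above a per-plate cutoff, the mean inhibition of test compounds on that plate plus 3 SD, cut at about 49% in these data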;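 further: 0% = DMSO plus EC80 beta-PEA response and 100% = DMSO alone without agonist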
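Test system: CHO RD-HGA16 cells bearing hTAAR1 | Reagent: β-PEA, EC80 | Compound dosing: 3 µM, single point | Schedule: Dye loading 75 min at 37 °C, then 30 min room temperature | Signal: Calcium fluorescence with Fluo-8 | Evaluation: Percent inhibition of PEA-evoked calcium signal, max/basal emission ratio | Control set: DMSO-only wells and EC80 β-PEA-stimulated wells | Repeats: Singlicate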
nonsel antag count – nonselective antagonist in TAAR1 antagonist counter-screen. shares compounds with TAAR1 antag. counterscreen cell line, calcium fluorescence, antagonist mode. inhibition, % at 3 µM. hit rate 77% among 2,400. AID 651780; in the data active means inhibition above about 22%;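 further: CHO-Ga16 host cells stimulated with ATP at an EC80 level; 0% = agonist EC80 plus vehicle and 100% = vehicle without agonist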
TAAR1 antag conf – confirmation of human TAAR1 antagonists; shares compounds with TAAR1 antag; hit rate 40% among 2,400; AID 651785; inhibition, % at 3 µM; TAAR1-expressing cells, fluorescence antagonist read-out; in the data active means inhibition above about 49%;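 further: CHO-Ga16 host cells challenged with agonist PEA near its EC80; 0% = agonist at EC80 plus vehicle and 100% = vehicle with no agonist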
Ga16 ag counter – nonselective Ga16 agonist in TAAR1 antagonist counter-screen; Ga16-expressing cells, calcium fluorescence, agonist counterscreen; activation, % at 3 µM; hit rate 18% among 2,400; shares compounds with TAAR1 antag; in the data active means activation above about 12%;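 further: 0% = vehicle wells and 100% = saturating stimulus response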
TAAR1 ag count – counter-screen for human TAAR1 antagonists: TAAR1 agonists; shares compounds with TAAR1 antag; hTAAR1 cell line, fluorescence activation, agonist mode; activation, % at 3 µM; hit rate 2% among 2,400; AID 651955; in the data active means activation above about 37%;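 further: CHO cells stably expressing TAAR1 with calcium dye readout; 0% = DMSO vehicle and 100% = full agonist response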
The depositor's hits bear a star.

O=C(N/N=C/c1cn(-c2cccs2)nc1-c1ccccc1)c1ccccc1O was read as OXTR potentiate -7, OXTR ag 3, TAAR1 ag 11, V1R ag counter 4, TAAR1 antag 75*, nonsel antag count 55*, TAAR1 antag conf 60*, Ga16 ag counter 13* and TAAR1 ag count 10.
COc1ccc(-c2cc(C(=O)Nc3cc(S(N)(=O)=O)ccc3C)c3ccccc3n2)cc1OC was read as OXTR potentiate -1, OXTR ag -1, TAAR1 ag 5, V1R ag counter -1 and TAAR1 antag 31.
For O=C(CCc1nnc(C2CCCCC2)o1)N1CCC(Oc2cccnc2)CC1 the results were OXTR potentiate -9, OXTR ag -1, TAAR1 ag -1, V1R ag counter 0 and TAAR1 antag -1.
`N#C[C@H](N)[C@H]1O[C@@H](n2ccc(=O)[nH]c2=O)[C@H](O)[C@@H]1O` gave TAAR1 ag 1 and TAAR1 antag -36.
`Cc1ccccc1C1=CC(=O)CC(C)(C)C1=O` gave TAAR1 ag 0 and TAAR1 antag 12.
`O=C(OCC(=O)N(CCc1ccccc1)Cc1ccccc1)c1ccccc1NCCO` gave OXTR potentiate -15, OXTR ag 0, TAAR1 ag 5, V1R ag counter 1, TAAR1 antag 62*, nonsel antag count 29*, TAAR1 antag conf 47, Ga16 ag counter 4 and TAAR1 ag count 3.
`CCN=C1SC(CC(=O)Nc2ccccc2)C(=O)N1CC` (stereo not drawn) gave OXTR potentiate -14, OXTR ag 0, TAAR1 ag 20, V1R ag counter 1, TAAR1 antag 67*, nonsel antag count 34*, TAAR1 antag conf 59*, Ga16 ag counter 10 and TAAR1 ag count 9.
`COc1cccc(NC(=O)CCSc2ccc3ccccc3n2)c1` gave OXTR potentiate -3, OXTR ag -1, TAAR1 ag -3, V1R ag counter 2, TAAR1 antag 76*, nonsel antag count 8, TAAR1 antag conf 14, Ga16 ag counter 3 and TAAR1 ag count -1.
For COc1ccccc1CCn1cnc(-c2ccc(F)cc2)c1CC(C)C the results were TAAR1 ag 27, TAAR1 antag 63*, nonsel antag count 29*, TAAR1 antag conf 62*, Ga16 ag counter 11 and TAAR1 ag count 66*.
`O=C(c1ccncc1)c1ccc(N2CCN(C3CC(=O)N(Cc4cccs4)C3=O)CC2)cc1` (stereo not drawn) gave OXTR potentiate -8, OXTR ag 10, TAAR1 ag 16, V1R ag counter 16, TAAR1 antag 58*, nonsel antag count 36*, TAAR1 antag conf 50*, Ga16 ag counter 14* and TAAR1 ag count 11.
COc1ccc(-n2cc(-c3ccccc3)c3c(NN4CCOCC4)ncnc32)cc1 was read as OXTR potentiate -8, OXTR ag 3, TAAR1 ag 15, V1R ag counter 3, TAAR1 antag 56*, nonsel antag count 25*, TAAR1 antag conf 40, Ga16 ag counter 11 and TAAR1 ag count 14.
For CCOC(=O)c1c(NC(=O)c2c(C(=O)O)cccc2[N+](=O)[O-])sc2c1CCCC2 the results were OXTR potentiate -13, OXTR ag -1, TAAR1 ag 10, V1R ag counter 0 and TAAR1 antag -24.
`NC(Cc1ccccc1)c1csc(Nc2nncc3ccccc23)n1` (stereo not drawn) gave TAAR1 ag 34 and TAAR1 antag 4.
Cc1cc(N2CCN(C(=O)OC(C)(C)C)C[C@H]2C)ccc1Br was read as TAAR1 ag 1 and TAAR1 antag -14.
For Cc1ccccc1OCC(=O)N1CCCCCCC1 the results were OXTR potentiate -1, OXTR ag -2, TAAR1 ag -1, V1R ag counter 0 and TAAR1 antag -1.
O=C(c1cc2c(F)cccc2s1)N1CCCC1 was read as OXTR potentiate 0, OXTR ag -2, TAAR1 ag -1, V1R ag counter 0 and TAAR1 antag 7.
`C=CCOc1ccc(/C=C/C(=O)N2CCCN(S(=O)(=O)c3c(C)noc3C)CC2)cc1` gave TAAR1 ag 2 and TAAR1 antag -11.
Screening CCCc1cc(=O)[nH]c(SCC(=O)N2CC3(C)CC2CC(C)(C)C3)n1 (stereo not drawn) returned OXTR potentiate -4, OXTR ag -2, TAAR1 ag 2, V1R ag counter 0 and TAAR1 antag 4.
CC(C)=N/N=C1/NC(=O)C(c2ccccc2)S1 (stereo not drawn) was read as TAAR1 ag 34, TAAR1 antag 55*, nonsel antag count 7, TAAR1 antag conf 0, Ga16 ag counter 7 and TAAR1 ag count 8.
Screening O=C1C(Cc2ccccc2)Nc2ncnc(N3CCc4ccccc4C3)c2N1Cc1ccc(Cl)cc1 (stereo not drawn) returned OXTR potentiate -13, OXTR ag 0 and V1R ag counter -1.
For Cc1ccc(N2CCN(C(=O)c3nn(C)c4c3CS(=O)(=O)c3ccccc3-4)CC2)c(C)c1 the results were OXTR potentiate -6, OXTR ag 0 and V1R ag counter 1.
`O=C(Nc1ccncc1)c1cccc(F)c1` gave OXTR potentiate -14, OXTR ag 0, TAAR1 ag 3, V1R ag counter 1 and TAAR1 antag 0.
`CC1(C(=O)NCc2ccccc2Br)CCN1Cc1csc2ccccc12` (stereo not drawn) gave TAAR1 ag 4 and TAAR1 antag -7.
